Assays:
Sapajus apella [1] = test: Iron-clearing efficiency in iron-loaded Cebus apella assessed as excretion in stool at 75 umol/kg, po relative to control; format: functional
How it was run: (§1)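 Iron-loaded Cebus apella monkeys given the chelator orally, prepared as for rats except some solubilized in 40% Cremophor RH-40/water. Feces and urine collected at 24 h intervals from 4 d before to 5 d after dosing; iron by flame AAS. Efficiency = (2-day post-drug iron output minus 4-day pre-drug mean) / theoretical 2:1 output, %. Stool/urine split given. Mean ± SEM.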

[2] = Ratio of iron clearing efficiency in iron-overloaded Cebus apella to non-iron-overloaded Sprague-Dawley rat; format: functional
How it was run: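 Performance ratio = mean ICE in iron-overloaded primates divided by mean ICE in non-overloaded rats.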

Rattus norvegicus [3] = test: Iron-clearing efficiency in non-iron overloaded Sprague-Dawley rat at 300 umol/kg, po relative to control; format: functional
How it was run: (§2)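 Male Sprague-Dawley rats (400-450 g), bile-duct cannulated and not iron overloaded, given one oral 300 µmol/kg dose. Given in water, as monosodium salt (1 equiv NaOH) or in 40% Cremophor. Bile collected every 3 h for up to 48 h and urine every 24 h; iron by flame AAS. Efficiency = (treated minus control iron excretion) / theoretical 2:1 output, %; bile/urine split given.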

Rattus norvegicus [4] = test: Iron-clearing efficiency in non-iron overloaded Sprague-Dawley rat assessed as excretion in bile at 300 umol/kg, po relative to control; format: functional; how it was run: as §2
Rattus norvegicus [5] = test: Iron-clearing efficiency in non-iron overloaded Sprague-Dawley rat assessed as excretion in urine at 300 umol/kg, po relative to control; format: functional; how it was run: as §2
Sapajus apella [6] = test: Iron-clearing efficiency in iron-loaded Cebus apella assessed as excretion in urine at 75 umol/kg, po relative to control; format: functional; how it was run: as §1
Rattus norvegicus [7] = test: Iron clearance in non-iron overloaded Sprague-Dawley rat at 300 umol/kg, po at 3 hrs; format: functional
How it was run: (§3)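 Male Sprague-Dawley rats (400-450 g) with bile-duct cannulation and no iron overload, given a single oral 300 µmol/kg dose. Bile collected at 3 h intervals for up to 48 h. Iron measured by flame atomic absorption and reported as µg iron per kg body weight at each interval.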

Rattus norvegicus [8] = test: Iron clearing efficiency in non-iron overloaded Sprague-Dawley rat at 300 umol/kg, po in presence of 250 mg/kg/dose sodium benzoate; format: functional
How it was run: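 Bile-duct-cannulated rats given the chelator orally at 300 µmol/kg. Sodium benzoate in distilled water, 250 mg/kg/dose sc, given 0.5 h before the chelator and then hourly for five more doses. Iron in bile and urine measured by flame AAS. Efficiency = (treated minus control iron excretion) / theoretical output for a 2:1 complex, as percent.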

Kidney [9] = test: Distribution in kidney in non-iron overloaded Sprague-Dawley rat at 300 umol/kg, sc after 1 hr; format: ADME, organism-based; settings: in vivo
How it was run: (§4)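 Tissue distribution: rats dosed once sc at 300 µmol/kg. Plasma, kidney, liver, heart and pancreas sampled at 0.5, 1, 2 and 4 h. Plasma chelator reported in µM and tissue levels as nmol compound per g wet weight. n = 3 per time point.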

Kidney [10] = test: Distribution in kidney in non-iron overloaded Sprague-Dawley rat at 300 umol/kg, sc after 4 hrs; format: ADME, organism-based; settings: in vivo; how it was run: as §4
Rattus norvegicus [11] = test: Iron-clearing efficiency in non-iron overloaded Sprague-Dawley rat at 300 umol/kg, po after 48 hrs relative to control; format: functional; how it was run: as §2
Rattus norvegicus [12] = test: Iron-clearing efficiency in non-iron overloaded Sprague-Dawley rat assessed as excretion in bile at 300 umol/kg, po after 48 hrs relative to control; format: functional; how it was run: as §2
Rattus norvegicus [13] = test: Iron-clearing efficiency in non-iron overloaded Sprague-Dawley rat assessed as excretion in urine after 48 hrs at 300 umol/kg, po relative to control; format: functional; how it was run: as §2
Kidney [14] = test: Distribution in kidney in non-iron overloaded Sprague-Dawley rat at 300 umol/kg, sc after 0.5 hrs; format: ADME, organism-based; settings: in vivo; how it was run: as §4
Kidney [15] = test: Distribution in kidney in non-iron overloaded Sprague-Dawley rat at 300 umol/kg, sc after 2 hrs; format: ADME, organism-based; settings: in vivo; how it was run: as §4
Liver [16] = test: Distribution in liver in non-iron overloaded Sprague-Dawley rat at 300 umol/kg, sc after 0.5 hrs; format: ADME, organism-based; settings: in vivo; how it was run: as §4
Liver [17] = test: Distribution in liver in non-iron overloaded Sprague-Dawley rat at 300 umol/kg, sc after 1 hr; format: ADME, organism-based; settings: in vivo; how it was run: as §4
[18] = Distribution in plasma in non-iron overloaded Sprague-Dawley rat at 300 umol/kg, sc after 0.5 hrs; format: ADME, organism-based; how it was run: as §4
Plasma [19] = test: Distribution in plasma in non-iron overloaded Sprague-Dawley rat assessed as decrease in concentration at 300 umol/kg, sc after 1 hr; format: ADME, organism-based; parameters: scale not given: the % may be the effect or the level left; settings: in vivo; how it was run: as §4
Plasma [20] = test: Distribution in plasma in non-iron overloaded Sprague-Dawley rat assessed as decrease in concentration at 300 umol/kg, sc after 2 hrs; format: ADME, organism-based; parameters: scale not given: the % may be the effect or the level left; settings: in vivo; how it was run: as §4
Plasma [21] = test: Distribution in plasma in non-iron overloaded Sprague-Dawley rat assessed as decrease in concentration at 300 umol/kg, sc after 4 hrs; format: ADME, organism-based; parameters: scale not given: the % may be the effect or the level left; settings: in vivo; how it was run: as §4
[22] = Distribution in pancreas per wet weight in non-iron overloaded Sprague-Dawley rat at 300 umol/kg, sc after 2 hrs; settings: in vivo
[23] = Partition coefficient, log P in TRIS buffer at pH 7.4; format: physicochemical
How it was run: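 Shake-flask direct method in TRIS buffer, pH 7.4. Reported as log of the fraction in the octanol layer (log Papp).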

Sapajus apella [24] = test: Iron-clearing efficiency in iron-loaded Cebus apella at 75 umol/kg, po relative to control; format: functional; how it was run: as §1
Rattus norvegicus [25] = test: Iron clearance in non-iron overloaded Sprague-Dawley rat at 300 umol/kg, po at 6 hrs; format: functional; how it was run: as §3

Drug uptake (Kidney [9]) [nmol/g] | Drug uptake (Kidney [10]) [nmol/g] | Drug uptake (Kidney [14]) [nmol/g] | Drug uptake (Kidney [15]) [nmol/g] | Drug uptake (Liver [16]) [nmol/g] | Drug uptake (Liver [17]) [nmol/g] | concentration at 0.5 h [18] [µM] | Activity (Plasma [19]) [%] | Activity (Plasma [20]) [%] | Activity (Plasma [21]) [%] | Drug uptake [22] [nmol/g] | SMILES | Activity (Sapajus apella [1]) [%] | Ratio [2] | Activity (Rattus norvegicus [4]) [%] | Activity (Rattus norvegicus [5]) [%] | Activity (Sapajus apella [6]) [%] | Activity (Rattus norvegicus [7]) [µg/kg] | also measured
– | – | – | – | – | – | – | – | – | – | – | C[C@]1(C(=O)[O-])CSC(c2cccc(O)c2O)=N1.[Na+] | 83 | 5 | 98 | 2 | 17 | – | Activity (Rattus norvegicus [3]): 4.6%
179 | 27 | – | – | – | – | – | – | – | – | – | C[C@]1(C(=O)[O-])CSC(c2ccc(O)cc2O)=N1.[Na+] [DEFERITRIN SODIUM] | 88 | – | 100 | 0 | 12 | 68 | Activity (Rattus norvegicus [8]): 12%
– | – | – | – | – | – | – | – | – | – | – | COc1cccc(C2=N[C@@](C)(C(=O)[O-])CS2)c1O.[Na+] | 91 | 1.8 | – | – | 9 | – | Activity (Rattus norvegicus [11]): 12.4%; Activity (Rattus norvegicus [12]): 99%; Activity (Rattus norvegicus [13]): 1%
252 | 34 | 368 | 41 | 339 | 315 | 194 | 28 | 92 | 97 | 30 | COCCOCCOCCOc1ccc(C2=N[C@@](C)(C(=O)O)CS2)c(O)c1 | 96 | – | 90 | 10 | 4 | 183 | Activity (Rattus norvegicus [8]): 8.8%
435 | 116 | 643 | 321 | 483 | 315 | 324 | 39 | 54 | 82 | 30 | COCCOCCOCCOc1ccc(O)c(C2=N[C@@](C)(C(=O)[O-])CS2)c1.[Na+] | 56 | 1 | 98 | 2 | 44 | 388 | Activity (Rattus norvegicus [3]): 8%; logD [23]: -1.27; Activity (Sapajus apella [24]): 8.1%
– | – | – | – | – | – | – | – | – | – | – | C[C@]1(C(=O)[O-])CSC(c2cc(O)ccc2O)=N1.[Na+] | 88 | 12.6 | 99 | 1 | 12 | – | –
– | – | – | – | – | – | – | – | – | – | – | COc1ccc(O)c(C2=N[C@@](C)(C(=O)[O-])CS2)c1.[Na+] | 94 | 3 | 95 | 5 | 6 | – | –
259 | 90 | 280 | 145 | 242 | 318 | 62 | 26 | 61 | 79 | 16 | COCCOCCOCCOc1cccc(C2=N[C@@](C)(C(=O)[O-])CS2)c1O.[Na+] | 72 | 2.3 | – | – | 28 | – | Activity (Rattus norvegicus [25]): 287 µg/kg; Activity (Rattus norvegicus [11]): 10.6%; Activity (Rattus norvegicus [12]): 95%; Activity (Rattus norvegicus [13]): 5%; logD [23]: -1.22; Activity (Sapajus apella [24]): 24.5%
– | – | – | – | – | – | – | – | – | – | – | COc1ccc(C2=N[C@@](C)(C(=O)[O-])CS2)c(O)c1.[Na+] | 91 | – | 98 | 2 | 9 | – | –

Reference: ChEMBL document CHEMBL1145412, “Impact of the 3,6,9-trioxadecyloxy group on desazadesferrithiocin analogue iron clearance and organ distribution” (J Med Chem, 2007)
